Laboratory results: PubChem BioAssay
Active and inactive are the calls of the source.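 Rule for the calls, unless noted: active = a full or partial loss of lipid-probe fluorescence in the fish gall bladder, intestine or both, judged by eye; inactive = no fluorescence loss, or compound toxic to the fish.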

Target: Alpha-2C adrenergic receptor (Homo sapiens) (UniProt P18825)
Assay: compounds altering alpha2C-coupled GIRK flux – cell-based, HEK293 alpha2C/GIRK1/2, thallium flux, primary screen (AID 624;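 active = fluorescence slope after compound addition differing from the mean of all screened samples at 99.7% confidence, in either direction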;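 note: slope of fluorescence ratio to pre-addition baseline per second over 15 to 24 s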)
Conditions: thallium flux BTC fluorescence, at 10 µM, actives lie on both sides

Chain of Alpha-2C adrenergic receptor (Homo sapiens) (P18825 whole entry, looked up): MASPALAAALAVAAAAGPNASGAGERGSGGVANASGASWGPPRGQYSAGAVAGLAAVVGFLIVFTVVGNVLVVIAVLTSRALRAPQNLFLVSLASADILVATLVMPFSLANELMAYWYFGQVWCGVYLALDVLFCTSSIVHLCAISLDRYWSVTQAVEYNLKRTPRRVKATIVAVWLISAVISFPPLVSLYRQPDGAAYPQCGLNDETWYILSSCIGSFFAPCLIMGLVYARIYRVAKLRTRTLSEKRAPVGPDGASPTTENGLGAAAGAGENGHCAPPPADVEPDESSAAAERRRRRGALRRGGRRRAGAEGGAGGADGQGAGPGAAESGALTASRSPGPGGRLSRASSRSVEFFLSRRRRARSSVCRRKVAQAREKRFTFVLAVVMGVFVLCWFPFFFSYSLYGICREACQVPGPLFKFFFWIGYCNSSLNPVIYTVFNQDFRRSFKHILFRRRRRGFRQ

Structure (SMILES) | slope
Nc1ccc(S(=O)(=O)Nc2ncccn2)cc1 | 0.00507 (inactive)
CC(=O)O[C@H]1C(=O)[C@]2(C)[C@H]([C@H](OC(=O)c3ccccc3)[C@]3(O)C[C@H](OC(=O)[C@H](O)[C@@H](NC(=O)c4ccccc4)c4ccccc4)C(C)=C1C3(C)C)[C@]1(OC(C)=O)CO[C@@H]1C[C@@H]2O | 0.00483 (inactive)
CCC(=O)O[C@@H]1CC(=O)O[C@H](C)CC=CC=C[C@@H](O)[C@H](C)C[C@H](CC=O)[C@H](O[C@H]2O[C@H](C)[C@@H](O[C@H]3C[C@@](C)(O)[C@@H](OC(=O)CC)[C@H](C)O3)[C@H](N(C)C)[C@H]2O)[C@H]1OC | 0.00447 (inactive)
CCCn1c(=O)[nH]c(=O)c2[nH]cnc21 | 0.00482 (inactive)
CC[N+](C)(C)Cc1ccccc1Br | 0.00416 (inactive)
COc1ccccc1OCC(O)COC(N)=O (configuration not stated) | 0.00504 (inactive)
COc1cc2nc(N3CCN(C(=O)c4ccco4)CC3)nc(N)c2cc1OC | 0.00375 (inactive)
Cc1nnc(SCC2=C(C(=O)O)N3C(=O)[C@@H](NC(=O)Cn4cnnn4)[C@H]3SC2)s1 | 0.00463 (inactive)
CC1(C)S[C@@H]2[C@H](NC(=O)[C@H](C(=O)O)c3ccsc3)C(=O)N2[C@H]1C(=O)O | 0.00461 (inactive)
O=C(O)c1cc(=O)c2c(OCC(O)COc3cccc4oc(C(=O)O)cc(=O)c34)cccc2o1 | 0.0051 (inactive)
CC[C@H]1OC(=O)C[C@@H](O)[C@H](C)[C@@H](O[C@@H]2O[C@H](C)C[C@H](N(C)C)[C@H]2O)[C@@H](CC=O)C[C@@H](C)C(=O)C=C[C@]2(C)O[C@H]2[C@@H]1C | 0.00472 (inactive)
O=C(O)CCNC(=O)c1ccccc1 | 0.00491 (inactive)
CC[C@H](C)C(=O)O[C@H]1C[C@@H](C)C=C2C=C[C@H](C)[C@H](CC[C@@H]3C[C@@H](O)CC(=O)O3)[C@H]21 | 0.00586 (inactive)
Cc1ccc(C2C3CN(C(C)C)CC=C3C(C#N)=C(N)C2(C#N)C#N)cc1 (configuration not stated) | -0.00688 (active)

Target: Muscarinic acetylcholine receptor M4 (Homo sapiens) (UniProt P08173)
Assay: M4-linked GIRK flux change, two-sided – cell-based, HEK293 M4/GIRK, thallium flux, BTC-AM, M4 allosteric agonist project, primary screen (AID 625;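 active = fluorescence slope after compound addition differing from the mean of all tested samples at 99.7% confidence, mostly higher but some lower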;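 note: thallium influx through GIRK channels coupled to M4 in HEK293 cells with BTC-AM dye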)
Conditions: at 10 µM, actives lie on both sides
In short: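 Material: M4/GIRK1/GIRK2 stable HEK293 cell line. Medium: pH 7.3 thallium assay buffer. Dosing: single compound concentration, 10 µM final. Schedule: 1 h dye loading, 2 min kinetic read. Measured by: kinetic fluorescence with BTC-AM dye. Read-out: post-addition slope, 15–24 s, of baseline-normalized fluorescence. Benchmarks: carbachol and DMSO controls.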

Chain of Muscarinic acetylcholine receptor M4 (Homo sapiens) (P08173 whole entry, looked up): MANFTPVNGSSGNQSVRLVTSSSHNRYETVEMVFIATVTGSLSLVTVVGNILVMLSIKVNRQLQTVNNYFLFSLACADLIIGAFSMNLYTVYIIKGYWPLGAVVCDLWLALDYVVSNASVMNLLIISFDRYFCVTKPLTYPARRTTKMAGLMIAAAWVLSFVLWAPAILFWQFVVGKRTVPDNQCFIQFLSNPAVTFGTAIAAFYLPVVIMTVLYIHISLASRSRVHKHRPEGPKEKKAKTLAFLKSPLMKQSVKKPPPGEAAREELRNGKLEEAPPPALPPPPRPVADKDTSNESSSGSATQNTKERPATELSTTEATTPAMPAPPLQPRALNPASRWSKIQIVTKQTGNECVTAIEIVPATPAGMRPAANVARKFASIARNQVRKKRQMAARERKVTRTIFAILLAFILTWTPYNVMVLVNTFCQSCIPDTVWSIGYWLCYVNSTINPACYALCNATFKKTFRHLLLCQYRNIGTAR

Structure (SMILES) | fluorescence slope
N#CC1=C(N)N(c2ccccc2)C(c2ccccc2)C1(C#N)C#N (configuration not stated) | 0.00486 (inactive)
COCc1cc(=O)[nH]c(Nc2nc3ccccc3o2)n1 | 0.00519 (inactive)
O=C(O)c1cc(=O)cc(C(=O)O)[nH]1 | 0.00559 (inactive)
CCOC(=O)CC(C#N)c1cn(C)c2ccccc12 (configuration not stated) | 0.00661 (inactive)
CCOC(=O)C1=C(CSc2nc(C)cc(C)c2C#N)OC(N)=C(C#N)C1c1cccs1 (configuration not stated) | 0.00829 (inactive)
COc1ccccc1C1C(C#N)=C(N)Oc2cc(C)n(Cc3ccccn3)c(=O)c21 (configuration not stated) | 0.00473 (inactive)
COC(=O)c1cc(=O)n2c(-c3ccc(OC)cc3)csc2n1 | 0.00743 (inactive)

Test system: not listed separately
Assay: inhibitors of larval lipid processing in zebrafish, primary screen, whole organism, PED6 fluorescence, gall bladder and intestine (AID 686);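 note: larvae 5 to 7 days old with five fish per well; signal comes from phospholipase A2 cleavage of quenched PED6 carried via bile; overnight exposure to compound and PED6 before scoring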
Conditions: Zebrafish larvae PED6 lipid processing, fluorescence scoring; screened at 20 µM (by protocol)
In short: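 System: live zebrafish larvae aged 5-7 days, whole organism; measure: graded gall bladder and intestinal fluorescence inhibition per well; incubation: overnight exposure; reagent: ingested quenched lipid PED6 at 100 nM; signal: By-eye fluorescence microscopy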

Structure (SMILES) | outcome
N#CC1=C(N)N(c2ccccc2)C(c2ccccc2)C1(C#N)C#N (configuration not stated) | inactive
CC(C)NCC(O)COc1cccc2[nH]ccc12 (configuration not stated) | inactive
COCc1cc(=O)[nH]c(Nc2nc3ccccc3o2)n1 | inactive
Cc1cc(C)n(S(=O)(=O)Cc2ccccc2)n1 | inactive
Cn1c(Cl)cnc1C1CC(=O)c2cc(Cl)ccc2O1 (configuration not stated) | inactive
CCOC(=O)CC(C#N)c1cn(C)c2ccccc12 (configuration not stated) | inactive
CCCC(=O)Nc1ccc(OCC(O)CNC(C)C)c(C(C)=O)c1 (configuration not stated) | inactive
CC1(C)SC2[C@H](NC(=O)C(NC(=O)N3CCNC3=O)c3ccccc3)C(=O)N2C1C(=O)O (some centres not stated) | inactive
CCOC(=O)C1=C(CSc2nc(C)cc(C)c2C#N)OC(N)=C(C#N)C1c1cccs1 (configuration not stated) | inactive
Cc1ccc(N(CC2=NCCN2)c2cccc(O)c2)cc1 | inactive
Cc1cc(NS(=O)(=O)c2ccc(N)cc2)no1 | inactive
O=c1cc(NCc2ccccc2)nc2n1CCCS2 | inactive
COc1ccc2c(C)nc(Nc3nc(C)cc(C)n3)nc2c1 | inactive
Fc1cc(F)c(F)c(SCCc2ccncc2)c1F | inactive
CN1CCN(C2=Nc3ccccc3Oc3ccc(Cl)cc32)CC1 | inactive; toxic
Cc1cnc(NC(=O)C2=C(O)c3ccccc3S(=O)(=O)N2C)s1 | inactive
COc1cccc2c1C(=O)c1c(O)c3c(c(O)c1C2=O)C[C@@](O)(C(=O)CO)C[C@@H]3O[C@H]1C[C@H](N)[C@H](O)[C@H](C)O1 | inactive
CC(C)Cc1ccc(C(C)C(=O)O)cc1 (configuration not stated) | inactive

Structure (SMILES) | outcome
COC(=O)C1=C(C)NC(C)=C(C(=O)OC)C1c1ccccc1[N+](=O)[O-] | inactive
Nc1ccc(S(=O)(=O)Nc2ncccn2)cc1 | inactive
COc1ccccc1C1C(C#N)=C(N)Oc2cc(C)n(Cc3ccccn3)c(=O)c21 (configuration not stated) | inactive
CC(=O)O[C@H]1C(=O)[C@]2(C)[C@H]([C@H](OC(=O)c3ccccc3)[C@]3(O)C[C@H](OC(=O)[C@H](O)[C@@H](NC(=O)c4ccccc4)c4ccccc4)C(C)=C1C3(C)C)[C@]1(OC(C)=O)CO[C@@H]1C[C@@H]2O | inactive
CCC(=O)O[C@@H]1CC(=O)O[C@H](C)CC=CC=C[C@@H](O)[C@H](C)C[C@H](CC=O)[C@H](O[C@H]2O[C@H](C)[C@@H](O[C@H]3C[C@@](C)(O)[C@@H](OC(=O)CC)[C@H](C)O3)[C@H](N(C)C)[C@H]2O)[C@H]1OC | inactive
CCCn1c(=O)[nH]c(=O)c2[nH]cnc21 | inactive
CC[N+](C)(C)Cc1ccccc1Br | inactive
COC(=O)c1cc(=O)n2c(-c3ccc(OC)cc3)csc2n1 | inactive
COc1ccccc1OCC(O)COC(N)=O (configuration not stated) | inactive
COc1cc2nc(N3CCN(C(=O)c4ccco4)CC3)nc(N)c2cc1OC | inactive
Cc1nnc(SCC2=C(C(=O)O)N3C(=O)[C@@H](NC(=O)Cn4cnnn4)[C@H]3SC2)s1 | inactive
Clc1ccc2c(c1)C(N1CCNCC1)=Nc1ccccc1O2 | inactive; toxic
CC1(C)S[C@@H]2[C@H](NC(=O)[C@H](C(=O)O)c3ccsc3)C(=O)N2[C@H]1C(=O)O | inactive
O=C(O)c1cc(=O)c2c(OCC(O)COc3cccc4oc(C(=O)O)cc(=O)c34)cccc2o1 | inactive
CC[C@H]1OC(=O)C[C@@H](O)[C@H](C)[C@@H](O[C@@H]2O[C@H](C)C[C@H](N(C)C)[C@H]2O)[C@@H](CC=O)C[C@@H](C)C(=O)C=C[C@]2(C)O[C@H]2[C@@H]1C | inactive
O=C(O)CCNC(=O)c1ccccc1 | inactive
CC[C@H](C)C(=O)O[C@H]1C[C@@H](C)C=C2C=C[C@H](C)[C@H](CC[C@@H]3C[C@@H](O)CC(=O)O3)[C@H]21 | inactive
Cc1ccc(C2C3CN(C(C)C)CC=C3C(C#N)=C(N)C2(C#N)C#N)cc1 (configuration not stated) | inactive
